Test: Toxicity liver stage against HepG2, at 10uM
Type: cell-based
Set-up: test concentration 10 uM, cell line HepG2-A16-CD81EGFP
Conditions: human, HepG2-A16-CD81EGFP cells; read-out: INHIBITION
Summary of the method: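 Uninfected HepG2-A16-CD81EGFP cells, 3 × 10^3 per well, 1536-well, plated on prespotted compound at 10 μM final, parasite-free screening media added to match infected plates; puromycin 10 μM positive, DMSO 0.5% negative; run in parallel with 48 h PbLuc assay at 37 °C, 5% CO2; viability by CellTiter-Glo luminescence, normalized to controls.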

COc1ccc(-c2cn3c(n2)CO[C@@H](CNCc2ccccn2)C3)cc1
cytotoxicity at 10 µM: -11.8%

Cc1cc(=O)n2nc(-c3cccs3)nc2n1CC(=O)NC(C)C
cytotoxicity at 10 µM: 12.7%

COC(=O)c1cccc(C(=O)N2CCN(c3cc(Cl)ccc3C)CC2)n1
cytotoxicity at 10 µM: 81.2%

O=C1CSC(c2ccsc2)c2c(n(C3CCOCC3)[nH]c2=O)N1 (stereo not given)
cytotoxicity at 10 µM: 9.53%

O=C(Nc1ccccc1)c1nn(C2CCS(=O)(=O)C2)c2c1CCCC2 (stereo not given)
cytotoxicity at 10 µM: -9.75%

CCn1cc(C(=O)NCc2csc(C3CC3)n2)c(C)n1
cytotoxicity at 10 µM: 27.4%

COCC(=O)NC[C@]1(O)CN(Cc2ccc3c(c2)OCCO3)C[C@H]1O
cytotoxicity at 10 µM: 1.88%

CC(C)Oc1cccc(CN2CCC(c3n[nH]c4ncccc34)CC2)c1
cytotoxicity at 10 µM: -6.15%

C[C@@]1(O)CCN(Cc2cc[nH]n2)C[C@H]1Oc1cccc(F)c1
cytotoxicity at 10 µM: -6.86%

O=C(c1ccccn1)N1CCC2(COc3ncccc3S(=O)(=O)N2)C1 (stereo not given)
cytotoxicity at 10 µM: 8.96%

CC(C)CCN1CCC2(CNS(=O)(=O)c3cccnc3O2)C1 (stereo not given)
cytotoxicity at 10 µM: 4.1%

CC(C)(C)c1nccc(N2CCC(OCCN3CCCCC3)C2)n1 (stereo not given)
cytotoxicity at 10 µM: -53.7%

COc1ccc(CNC(=O)Nc2ccc(S(=O)(=O)C(F)F)cc2)cc1
cytotoxicity at 10 µM: 33.6%

Cc1cc(CN(C)C(=O)Nc2ccccc2C)no1
cytotoxicity at 10 µM: -8.75%

c1csc(N2CCCN(c3ncnc4sccc34)CC2)n1
cytotoxicity at 10 µM: 45.3%

COc1cccc2c1N(CC(=O)Nc1ccc(Br)cn1)CCC2
cytotoxicity at 10 µM: 36.5%

CC(C)S(=O)(=O)CCN1CCc2c(ncn2C2CC2)C1
cytotoxicity at 10 µM: -13.9%

COc1cc(C(C)NCc2ncccc2C)ccc1SC(F)F (stereo not given)
cytotoxicity at 10 µM: -8.47%

CSc1cc2c(cc1NC(=O)NCC1CCOC1)OCCO2 (stereo not given)
cytotoxicity at 10 µM: -4.54%

CC(C)Sc1nnnn1C1CCCC1
cytotoxicity at 10 µM: -8.61%

CCCS(=O)(=O)N1CCC(NC(=O)c2cc3ccccc3s2)CC1
cytotoxicity at 10 µM: 4.69%

CCC(CNC(=O)c1cncc(Br)c1)N1CCc2ccccc2C1 (stereo not given)
cytotoxicity at 10 µM: 13.4%

CCNS(=O)(=O)c1ccc(C)c(C(=O)N(C)Cc2ccccc2C)c1
cytotoxicity at 10 µM: 0.997%

CCN(C(=O)C1CCC1)C(c1cccnc1)c1ccc2c(c1)CCO2 (stereo not given)
cytotoxicity at 10 µM: -7.88%

OCC1CCCN1c1cc(NCCc2ccsc2)ncn1 (stereo not given)
cytotoxicity at 10 µM: 8.51%

CCSC1(CNc2ncc(Br)cn2)CCOCC1
cytotoxicity at 10 µM: -2.72%

CNC(=O)c1cccc(CNC(C)c2ccc(F)cc2N(C)C)c1 (stereo not given)
cytotoxicity at 10 µM: 0.508%

COc1ccc(NC(C)=O)cc1OCc1cccnc1
cytotoxicity at 10 µM: -23.5%

Clc1ccc(CN2CCc3c(ncn3C3CC3)C2)c2ncccc12
cytotoxicity at 10 µM: 14%

COCCC(=O)Nc1ccnn1-c1ccccc1
cytotoxicity at 10 µM: -2.55%

CCC(=O)Nc1cc(Br)cnc1OCC(F)(F)F
cytotoxicity at 10 µM: -1.24%

CN(C(=O)C(c1c(F)cccc1Cl)N(C)C)c1nccs1 (stereo not given)
cytotoxicity at 10 µM: -58%

NS(=O)(=O)c1ccc(NC(=O)CSc2ccc3c(c2)CCC3)cc1
cytotoxicity at 10 µM: -9.06%

CCS(=O)(=O)N1CCc2c(COCc3ccncc3)cncc2C1
cytotoxicity at 10 µM: -84.1%

Cc1nccc([C@@H]2C[C@@H]3CCN(Cc4c(C)noc4C)C[C@H]3O2)n1
cytotoxicity at 10 µM: -76.9%

O=C(N1CCOCC1)N1CCC2(CC1)CN(c1ccccn1)CCO2
cytotoxicity at 10 µM: -78.2%

CC(C)NC(=O)N1CCC2(CC(=O)N(c3cccc(C#N)c3)C2)C1 (stereo not given)
cytotoxicity at 10 µM: 5.66%

CC(C)c1cc(NCC2(CO)CCC2)ncn1
cytotoxicity at 10 µM: 4.66%

COCCN1CCC(CNC(=O)Nc2ccc(SC(F)(F)F)cc2)C1 (stereo not given)
cytotoxicity at 10 µM: -11.6%

C=C(C)COc1cccc(CNC(CC)c2ccnn2C)c1 (stereo not given)
cytotoxicity at 10 µM: -4.21%

CCc1nccn1CCC(=O)N1CCN(c2ccccc2C)CC1C (stereo not given)
cytotoxicity at 10 µM: 11%

Cc1c(CN2CC[C@@H](N3CCC(O)CC3)[C@H](O)C2)[nH]c2ccc(F)cc12
cytotoxicity at 10 µM: 4.07%

CCc1cc(CN(C)C(=O)C2CC(=O)N(c3cccc(O)c3)C2)on1 (stereo not given)
cytotoxicity at 10 µM: -1.72%

Cc1cnn(CCCn2ncc(N3CCC(CN)C3)cc2=O)c1 (stereo not given)
cytotoxicity at 10 µM: -48.2%

CSCc1ccc(N2CCC(C(O)CC(C)C)CC2)nc1 (stereo not given)
cytotoxicity at 10 µM: 11.4%

Cc1nsc(NC(=O)N2CCCCC2CCO)n1 (stereo not given)
cytotoxicity at 10 µM: -45.7%

Cc1ccc2nc(C)cc(C(=O)N[C@H]3COC[C@@H]3N3CCOCC3)c2c1
cytotoxicity at 10 µM: -42.2%

Cc1cc(CNc2nccc(N)n2)c2[nH]c(C)c(C)c2c1
cytotoxicity at 10 µM: -1.86%

COc1ccc(Oc2ncccc2C(F)(F)F)cc1CN1CCCC1
cytotoxicity at 10 µM: 4.22%

Cc1nccn1CCC1CCCCN1C(=O)c1ccc(N(C)C)cc1 (stereo not given)
cytotoxicity at 10 µM: 0.811%

OC1(CNCCSc2ccccn2)CNCCOC1 (stereo not given)
cytotoxicity at 10 µM: -9.41%

O=C(Cc1nc(-c2ccncc2)n[nH]1)NCCCN1CCOCC1
cytotoxicity at 10 µM: -1.8%

Cc1c[nH]c(CN2CCCn3nc(CNS(C)(=O)=O)cc3C2)n1
cytotoxicity at 10 µM: 1.79%

O=C(C1CCCC1)N1CCC(C2CCN(Cc3ccc(Cl)cc3)C2)CC1 (stereo not given)
cytotoxicity at 10 µM: -2.45%

CN1CCCC1c1ccc(C(=O)N2CCc3ccccc3C2)s1 (stereo not given)
cytotoxicity at 10 µM: 1.66%

CSc1ccc(-c2nc(CN3CCC(NC(C)=O)C3)c(C)o2)cc1 (stereo not given)
cytotoxicity at 10 µM: 1.24%

Cc1ccsc1[C@@H]1CCN(C(=O)c2cc3ccccc3[nH]2)C[C@H]1O
cytotoxicity at 10 µM: 29%

O=C(NCCCNc1ccc(C(F)(F)F)cn1)c1ccc(F)cc1
cytotoxicity at 10 µM: -8.72%

Cc1ccccc1-c1cc(C(=O)N2CCCC(n3ccnc3C)C2)[nH]n1 (stereo not given)
cytotoxicity at 10 µM: 14.3%

Cc1csc(NC(=O)CN2CCc3c(nc(C4CC4)n3C)C2)n1
cytotoxicity at 10 µM: -6.6%

O=C(Cc1ccc(F)c(Br)c1)N1CCN(CCO)CC1
cytotoxicity at 10 µM: -11.5%

CCc1nccn1C1CCCN(C(=O)c2cnc3onc(C)c3c2)C1 (stereo not given)
cytotoxicity at 10 µM: -15.9%

CC(c1ccco1)N(C)Cc1nc2c(cnn2C)c(=O)[nH]1 (stereo not given)
cytotoxicity at 10 µM: -3.29%

CCc1ncc2c(n1)CN(CC(=O)Nc1ccc(Cl)cn1)CC2
cytotoxicity at 10 µM: 1.47%

Cc1nn(-c2ccccc2)cc1C(=O)N1CCCC(n2cccn2)C1 (stereo not given)
cytotoxicity at 10 µM: 1.3%

CC(=O)Nc1nc(C(=O)NCc2ccc(N3CCCCCC3)nc2)cs1
cytotoxicity at 10 µM: 4.74%

Cn1cc(CN2CC[C@H]3O[C@H](C(=O)NC4CC4)CC[C@H]32)c2ccccc21
cytotoxicity at 10 µM: 8.82%

COc1ccc(C(C)NCc2ccc(OC)c(OC)c2OC)cc1F (stereo not given)
cytotoxicity at 10 µM: 55.9%

C1CC(N2Cc3nnn(CC4CC4)c3C(COCC3CC3)C2)C1 (stereo not given)
cytotoxicity at 10 µM: 5.57%

CCN(CC)C(=O)c1nc2c(s1)CCN(Cc1cccc(OC)c1)CC2
cytotoxicity at 10 µM: 2.77%

Cc1cc(C)cc(CN2C[C@@H]3OCCN(CC(=O)N(C)C)[C@@H]3C2)c1
cytotoxicity at 10 µM: -92.9%

O=C(c1cccs1)N1CCCC2(COCCN(c3cccnc3)C2)C1 (stereo not given)
cytotoxicity at 10 µM: -70.3%

Cc1ccc2c(n1)N(CC(C)C)CCN(S(C)(=O)=O)C2
cytotoxicity at 10 µM: -65.7%

Cc1ccc(C(=O)N2CC[C@H]3[C@H]2CCN3CC2CCOCC2)cc1F
cytotoxicity at 10 µM: -83.3%

Cc1nnc(N2C[C@H]3OCC[C@H]3[C@H](C(=O)NCC3CC3)C2)s1
cytotoxicity at 10 µM: 2.03%

COc1cccc(CN2C[C@@H]3COC[C@]3(COc3cccnc3)C2)c1
cytotoxicity at 10 µM: -64.7%

Cc1n[nH]cc1CNCc1cccc(OCC(F)(F)F)c1
cytotoxicity at 10 µM: 2.75%

COc1ccc(C(=O)N2Cc3cc(C)ccc3OCC2CN(C)C)cc1 (stereo not given)
cytotoxicity at 10 µM: -14.5%

Cc1ccc(CN2CC[C@H]3O[C@@H](C(=O)N4CCCO4)CC[C@H]32)s1
cytotoxicity at 10 µM: -3.29%

CN(C)S(=O)(=O)N1C[C@H]2CC[C@@H](C1)N(CCC(=O)NCc1ccco1)C2
cytotoxicity at 10 µM: -6.74%

— ChEMBL document CHEMBL4513216, “Probing the Open Global Health Chemical Diversity Library for Multistage-Active Starting Points for Next-Generation Antimalarials” (ACS Infect Dis, 2020)
